Experimental data: ChEMBL document CHEMBL4689842, “EUbOPEN Chemogenomics Library wave 1” (2021)
Several values for one entry are separate records, joined by “and”; a condition that tells them apart may be missing. Identical values can stand only once.

System: HEK-293T
Experiment: Multiplex assay against HEK293T;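 as to Population Tubulin-Different-Phenotype (%): share of the cells with healthy nuclei that show this phenotype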
Format: toxicity, cell-based
Settings: human
Procedure, shortened: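 Live cells were stained at seeding with Hoechst33342, BioTracker Green Microtubule Cytoskeleton Dye, MitoTracker Red and Annexin V Alexa Fluor 680. Following compound addition, they were imaged on a CQ1 microscope at 37°C and 5% CO2 and gated by CellPathfinder machine learning into Hoechst high-intensity objects or normal cells, with normal cells split into healthy, pyknosed or fragmented nuclei and pyknosed cells into mitotic or apoptotic. Tubulin, mitochondrial-mass and membrane-permeability phenotypes are per cents of healthy-nucleus cells.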

[1] = 12 h, 1 µM, compound concentration 1 uM, replicate 1
[2] = 12 h, 1 µM, compound concentration 1 uM, replicate 2
[3] = 12 h, 10 µM, compound concentration 10 uM, replicate 1
[4] = 12 h, 10 µM, compound concentration 10 uM, replicate 2
[5] = 24 h, 1 µM, compound concentration 1 uM, replicate 1
[6] = 24 h, 1 µM, compound concentration 1 uM, replicate 2
[7] = 24 h, 10 µM, compound concentration 10 uM, replicate 1
[8] = 24 h, 10 µM, compound concentration 10 uM, replicate 2
[9] = 48 h, 1 µM, compound concentration 1 uM, replicate 1
[10] = 48 h, 1 µM, compound concentration 1 uM, replicate 2
[11] = 48 h, 10 µM, compound concentration 10 uM, replicate 1
[12] = 48 h, 10 µM, compound concentration 10 uM, replicate 2

## O=C(c1cc2c(cc1F)OC(c1ccc(F)cc1)(c1ccc(Cl)cc1Cl)O2)N1CCOCC1 (stereo not given)
[1]
  Population Apoptotic (%): 45%
  Population Fragmented Nuclei (%): 17%
  Population Healthy Nuclei (%): 37%
  Population Hoechst High Intensity Objects (%): 12%
  Population Membrane Permeable-Phenotype (%): 1%
  Population Mitochondria Different-Phenotype (%): 87%
  Population Mitotic Cells (%): 54%
  Population Normal (%): 87%
  Population Pyknosed Nuclei (%): 44%
  Population Tubulin-Different-Phenotype (%): 54%
  Total Cell Count: 214
[2]
  Population Apoptotic (%): 16%
  Population Fragmented Nuclei (%): 5%
  Population Healthy Nuclei (%): 35%
  Population Hoechst High Intensity Objects (%): 5%
  Population Membrane Permeable-Phenotype (%): 3%
  Population Mitochondria Different-Phenotype (%): 24%
  Population Mitotic Cells (%): 84%
  Population Normal (%): 94%
  Population Pyknosed Nuclei (%): 59%
  Population Tubulin-Different-Phenotype (%): 23%
  Total Cell Count: 268
[3]
  Population Apoptotic (%): 64%
  Population Fragmented Nuclei (%): 10%
  Population Healthy Nuclei (%): 17%
  Population Hoechst High Intensity Objects (%): 17%
  Population Membrane Permeable-Phenotype (%): 0%
  Population Mitochondria Different-Phenotype (%): 94%
  Population Mitotic Cells (%): 35%
  Population Normal (%): 82%
  Population Pyknosed Nuclei (%): 72%
  Population Tubulin-Different-Phenotype (%): 97%
  Total Cell Count: 264
[4]
  Population Apoptotic (%): 54%
  Population Fragmented Nuclei (%): 8%
  Population Healthy Nuclei (%): 8%
  Population Hoechst High Intensity Objects (%): 9%
  Population Mitochondria Different-Phenotype (%): 58%
  Population Mitotic Cells (%): 45%
  Population Normal (%): 90%
  Population Pyknosed Nuclei (%): 82%
  Population Tubulin-Different-Phenotype (%): 83%
  Total Cell Count: 153
[5]
  Population Apoptotic (%): 48%
  Population Fragmented Nuclei (%): 15%
  Population Healthy Nuclei (%): 34%
  Population Hoechst High Intensity Objects (%): 15%
  Population Membrane Permeable-Phenotype (%): 0%
  Population Mitochondria Different-Phenotype (%): 79%
  Population Mitotic Cells (%): 51%
  Population Normal (%): 84%
  Population Pyknosed Nuclei (%): 50%
  Population Tubulin-Different-Phenotype (%): 43%
  Total Cell Count: 216
[6]
  Population Apoptotic (%): 14%
  Population Fragmented Nuclei (%): 3%
  Population Healthy Nuclei (%): 60%
  Population Hoechst High Intensity Objects (%): 3%
  Population Membrane Permeable-Phenotype (%): 1%
  Population Mitochondria Different-Phenotype (%): 36%
  Population Mitotic Cells (%): 85%
  Population Normal (%): 96%
  Population Pyknosed Nuclei (%): 35%
  Population Tubulin-Different-Phenotype (%): 39%
  Total Cell Count: 330
[7]
  Population Fragmented Nuclei (%): 11%
  Population Healthy Nuclei (%): 19%
  Population Hoechst High Intensity Objects (%): 16%
  Population Membrane Permeable-Phenotype (%): 2%
  Population Mitochondria Different-Phenotype (%): 86%
  Population Normal (%): 83%
  Population Pyknosed Nuclei (%): 68%
  Population Tubulin-Different-Phenotype (%): 95%
  Total Cell Count: 274
[8]
  Population Apoptotic (%): 53%
  Population Fragmented Nuclei (%): 9%
  Population Healthy Nuclei (%): 13%
  Population Hoechst High Intensity Objects (%): 7%
  Population Membrane Permeable-Phenotype (%): 10%
  Population Mitochondria Different-Phenotype (%): 63%
  Population Mitotic Cells (%): 46%
  Population Normal (%): 92%
  Population Pyknosed Nuclei (%): 77%
  Population Tubulin-Different-Phenotype (%): 89%
  Total Cell Count: 154
[9]
  Population Apoptotic (%): 57%
  Population Fragmented Nuclei (%): 16%
  Population Healthy Nuclei (%): 44%
  Population Hoechst High Intensity Objects (%): 18%
  Population Membrane Permeable-Phenotype (%): 0%
  Population Mitochondria Different-Phenotype (%): 48%
  Population Mitotic Cells (%): 42%
  Population Normal (%): 81%
  Population Pyknosed Nuclei (%): 38%
  Population Tubulin-Different-Phenotype (%): 40%
  Total Cell Count: 232
[10]
  Population Apoptotic (%): 22%
  Population Fragmented Nuclei (%): 5%
  Population Healthy Nuclei (%): 76%
  Population Hoechst High Intensity Objects (%): 3%
  Population Membrane Permeable-Phenotype (%): 2%
  Population Mitochondria Different-Phenotype (%): 11%
  Population Mitotic Cells (%): 77%
  Population Normal (%): 96%
  Population Pyknosed Nuclei (%): 18%
  Population Tubulin-Different-Phenotype (%): 29%
  Total Cell Count: 557
[11]
  Population Apoptotic (%): 53%
  Population Fragmented Nuclei (%): 16%
  Population Healthy Nuclei (%): 26%
  Population Hoechst High Intensity Objects (%): 10%
  Population Membrane Permeable-Phenotype (%): 19%
  Population Mitochondria Different-Phenotype (%): 33%
  Population Mitotic Cells (%): 46%
  Population Normal (%): 89%
  Population Pyknosed Nuclei (%): 57%
  Population Tubulin-Different-Phenotype (%): 87%
  Total Cell Count: 264
[12]
  Population Apoptotic (%): 58%
  Population Fragmented Nuclei (%): 8%
  Population Healthy Nuclei (%): 24%
  Population Hoechst High Intensity Objects (%): 8%
  Population Membrane Permeable-Phenotype (%): 25%
  Population Mitochondria Different-Phenotype (%): 61%
  Population Mitotic Cells (%): 41%
  Population Normal (%): 91%
  Population Pyknosed Nuclei (%): 66%
  Population Tubulin-Different-Phenotype (%): 83%
  Total Cell Count: 158

## Cc1cc(NC(=O)c2cccc(S(F)(F)(F)(F)F)c2)cc(-n2ccn3nc(-c4cccnc4)cc23)c1 [BAY-309]
[3]
  Population Fragmented Nuclei (%): 16% and 13%
  Population Healthy Nuclei (%): 34% and 63%
  Population Hoechst High Intensity Objects (%): 16% and 9%
  Population Membrane Permeable-Phenotype (%): 25% and 14%
  Population Mitochondria Different-Phenotype (%): 32% and 12%
  Population Mitotic Cells (%): 34% and 83%
  Population Normal (%): 83% and 90%
  Population Pyknosed Nuclei (%): 48% and 23%
  Population Tubulin-Different-Phenotype (%): 86% and 41%
  Total Cell Count: 619 and 653
[4]
  Population Fragmented Nuclei (%): 3% and 2%
  Population Healthy Nuclei (%): 87% and 72%
  Population Hoechst High Intensity Objects (%): 2% and 4%
  Population Membrane Permeable-Phenotype (%): 16% and 17%
  Population Mitotic Cells (%): 92% and 54%
  Population Normal (%): 97% and 95%
  Population Tubulin-Different-Phenotype (%): 59% and 98%
  Total Cell Count: 1524 and 975
[7]
  Population Fragmented Nuclei (%): 19% and 9%
  Population Healthy Nuclei (%): 29% and 77%
  Population Hoechst High Intensity Objects (%): 16% and 7%
  Population Membrane Permeable-Phenotype (%): 10% and 21%
  Population Normal (%): 83% and 92%
  Population Tubulin-Different-Phenotype (%): 85% and 66%
  Total Cell Count: 590 and 755
[8]
  Population Healthy Nuclei (%): 79% and 66%
  Population Hoechst High Intensity Objects (%): 3% and 6%
  Population Mitotic Cells (%): 94% and 45%
  Population Normal (%): 96% and 93%
  Population Tubulin-Different-Phenotype (%): 67% and 98%
  Total Cell Count: 2348 and 996
